The values that follow come from ChEMBL document CHEMBL1155720, “Antioxidant principles from Bauhinia tarapotensis” (J Nat Prod, 2001).

Holding throughout (assay type): functional
Assay [1] relates to Radical scavenging activity. Kind of assay: Antioxidant activity assessed as DPPH free radical scavenging activity after 30 mins. An outline of the steps:
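Pure compound in methanol, 30 µL added to 3 mL of 0.004% DPPH in MeOH. A517 read after 30 min and percent inhibition calculated. IC50 is the concentration scavenging 50% of DPPH radical.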
Background: The DPPH test is a chemical assay of radical scavenging.

Assay [2] can be described thus: Antioxidant activity assessed as trolox equivalents of ABTS radical scavenging activity by TEAC assay. An outline of the steps:
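ABTS•+ made from 7 mM ABTS in water with 2.45 mM potassium persulfate, kept 12 h in the dark at room temperature. Diluted in PBS pH 7.4 to A734 0.70 and equilibrated at 30 °C. Samples in methanol at 0.3–2 mM, 10 µL added to 1 mL ABTS•+. Percent inhibition of A734 measured against a methanol blank, in triplicate, and plotted against concentration. TEAC is the Trolox concentration giving the same inhibition as 1 mM compound.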

Assay [3] in a line: Antioxidant activity against beta-carotene and linoleic acid assessed asbleaching of beta-carotene at 60 mins by autooxidation assay. A digest of the protocol:
(§1)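 β-carotene bleaching (Pratt method): linolenic acid 20 mg and Tween 20 200 mg plus β-carotene 2 mg in 10 mL CHCl3. CHCl3 removed, then 50 mL oxygen-saturated distilled water added. Samples oxidized at 50 °C for 3 h, A470 read at intervals. AA = 100[1 − (A0 − At)/(A00 − A0t)], comparing absorbance at start and at time t with and without compound.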

The nature of assay [4]: Antioxidant activity against beta-carotene and linoleic acid assessed asbleaching of beta-carotene at 120 mins by autooxidation assay. An outline of the steps: as §1

In the case of `COc1cc([C@H]2OC[C@]3(O[C@@H]4O[C@H](CO)[C@@H](O)[C@H](O)[C@H]4O)[C@@H](c4ccc(O)c(OC)c4)OC[C@H]23)ccc1O`, the IC50 – broadly, the midpoint of a concentration-inhibition curve – in assay [1] is 20.3 µM. Besides, the figures for the Activity in assay [2], in assay [3] and in assay [4] were 0.935, 10.7 and 8.5, respectively.
Take `Cc1cc(C(C)(C)C)c(O)c(C(C)(C)C)c1`: the Activity came to 63.9 in assay [3] and 62.5 in assay [4].
For the compound `O=C1C=C[C@H](O)C[C@@]1(O)CCO` (relative stereo), the Activity is 0.076 in assay [2], 43 in assay [3] and 9.7 in assay [4].
As to `O=C(O)c1c[nH]c2ccccc12`, the Activity in assay [2] is 0.092; in assay [3] it was -10.1; in assay [4] it was -6.5.
On to `O=C(/C=C/c1ccc(O)c(O)c1)OCC(O)(CO)C(O)C(=O)O` (stereo not drawn), for which the values for the Activity in assay [2], in assay [3] and in assay [4] were 0.484, 25.2 and 20.5, respectively.
Regarding `C[C@@H]1O[C@@H](O[C@@H]2[C@@H](O)[C@H](OCCc3ccc(O)c(O)c3)O[C@H](COC(=O)/C=C/c3ccc(O)c(O)c3)[C@H]2O)[C@H](O)[C@H](O)[C@H]1O` [ISOACTEOSIDE], in assay [1], the IC50 came out at 1.3 µM. Also, the Activity in assay [2] was found to be 1.23; in assay [3], 24.6; in assay [4], 7.2.
Consider `C[C@@H]1O[C@@H](OC[C@H]2O[C@@H](Oc3c(-c4ccc(O)c(O)c4)oc4cc(O)cc(O)c4c3=O)[C@H](O)[C@@H](O)[C@@H]2O)[C@H](O)[C@H](O)[C@H]1O`, for which, in assay [2], the Activity was 2.42.
Turning to `COc1cc([C@@H]2c3cc(O)c(OC)cc3C[C@H](CO)[C@H]2CO[C@@H]2O[C@H](CO)[C@@H](O)[C@H](O)[C@H]2O)ccc1O`, the half-maximal inhibitory concentration (IC50) in assay [1] worked out at 10.5 µM. The figures for the Activity in assay [2], in assay [3] and in assay [4] were 0.826, -10 and -6.2, respectively.
In the case of `O=C(O)/C=C/c1ccc(O)c(O)c1`, in assay [2], the Activity worked out at 1.26.
Regarding `O=c1cc(-c2ccc(O[C@@H]3O[C@H](CO)[C@@H](O)[C@H](O)[C@H]3O)c(O)c2)oc2cc(O)cc(O)c12`, the Activity was 0.445 in assay [2], 16.2 in assay [3] and 10 in assay [4].
